Activity calls are given as the source filed them. No cut-off for these calls is given here.
Experiments:
PBS RNA [1] = assay: Binding affinity to HIV1 (+)PBS/(-)PBS RNA sequence assessed as inhibition of recombinant full-length HIV-1 nucleocapsid protein-mediated (+)/(-)PBS RNA annealing preincubated with (+)/(-)PBS RNA for 15 mins followed by NC addition and measured after 10 mins by RAMPA assay; format: nucleic-acid assay, Human immunodeficiency virus 1
Procedure, shortened: (§1)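 Each folded PBS RNA strand (1 μM) was preincubated with compound for 15 min at room temperature. The two strands were then mixed with annealer: NC at 3 μM for line 4, Tat(48–57) […]. Annealing ran 10 min at room temperature and products were resolved by gel. The annealer-induced duplex band was quantified to derive IC50, reported as mean ± SEM of triplicate experiments.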

PBS RNA [2] = assay: Binding affinity to HIV1 (+)/(-) PBS RNA sequence assessed as inhibition of HIV-1 Tat (48 to 57 residues) mediated (+)/(-)PBS RNA annealing preincubated with (+)/(-)PBS RNA for 15 mins followed by peptide addition and measured after 10 mins by RAMPA assay; format: nucleic-acid assay, Human immunodeficiency virus 1; procedure, shortened: as §1
PBS RNA [3] = assay: Binding affinity to HIV1 (+)PBS RNA assessed as compound-RNA complex formation at stoichiometry ratio of 1:1 incubated for 30 mins measured under non-denaturing conditions by ESI-MS analysis; format: nucleic-acid assay; conditions: Human immunodeficiency virus 1
Procedure, shortened: (§2)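 In ESI-MS spectra of compound–RNA mixtures, peaks for free RNA and complexed species were quantified. The percentage of bound substrate in each spectrum gave the relative binding affinity for each RNA construct.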

PBS RNA [4] = assay: Binding affinity to HIV1 (-)PBS RNA assessed as compound-RNA complex formation at stoichiometry ratio of 1:1 incubated for 30 mins measured under non-denaturing conditions by ESI-MS analysis; format: nucleic-acid assay; conditions: Human immunodeficiency virus 1; procedure, shortened: as §2
PBS RNA [5] = assay: Binding affinity to HIV1 (+)PBS RNA assessed as compound-RNA complex formation at stoichiometry ratio of 2:1 incubated for 30 mins measured under non-denaturing conditions by ESI-MS analysis; format: nucleic-acid assay; conditions: Human immunodeficiency virus 1
Procedure, shortened: (§3)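 ESI-MS binding: compound–RNA mixtures analysed for free and compound-bound RNA species, including 2:1 complexes. Species peak intensities were quantified to give the free versus bound partitioning, and the percentage of bound substrate in each spectrum was used to derive relative binding affinity for each RNA construct.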

PBS RNA [6] = assay: Binding affinity to HIV1 (-)PBS RNA assessed as compound-RNA complex formation at stoichiometry ratio of 2:1 incubated for 30 mins measured under non-denaturing conditions by ESI-MS analysis; format: nucleic-acid assay; conditions: Human immunodeficiency virus 1; procedure, shortened: as §3
PBS RNA [7] = assay: Binding affinity to HIV1 (+)PBS RNA at apical loop assessed as compound-RNA complex formation at stoichiometry ratio of 1:1 by MS/MS spectrum analysis; format: nucleic-acid assay; conditions: Human immunodeficiency virus 1

| Structure (SMILES) | IC50 (PBS RNA [1]) [µM] | IC50 (PBS RNA [2]) [µM] | Activity (PBS RNA [3]) | Activity (PBS RNA [4]) | Activity (PBS RNA [5]) | Activity (PBS RNA [6]) | Activity (PBS RNA [7]) |
| --- | --- | --- | --- | --- | --- | --- | --- |
| C[C@H](NC1(N)CCNCC1)C(=O)Nc1ccc2c(c1)C(=O)c1ccc(NC(=O)[C@H](C)NC3(N)CCNCC3)cc1C2=O | > 200 | > 200 | Active | Active | – | – | – |
| C[C@@H](NC1CCNCC1)C(=O)Nc1ccc2c(c1)C(=O)c1ccc(NC(=O)[C@@H](C)NC3CCNCC3)cc1C2=O | > 200 | > 200 | Active | Active | – | – | – |
| C[C@H](NC(=O)C(N)CN)C(=O)Nc1ccc2c(c1)C(=O)c1ccc(NC(=O)[C@H](C)NC(=O)C(N)CN)cc1C2=O (stereo partly specified) | 54 | 45 | Active | Active | – | – | – |
| C[C@H](NC(=O)C(N)CCCN)C(=O)Nc1ccc2c(c1)C(=O)c1ccc(NC(=O)[C@H](C)NC(=O)C(N)CCCN)cc1C2=O (stereo partly specified) | 21 | 16 | Active | Active | – | – | – |
| C[C@@H](NC(=O)C(N)CCCCN)C(=O)Nc1ccc2c(c1)C(=O)c1ccc(NC(=O)[C@@H](C)NC(=O)C(N)CCCCN)cc1C2=O (stereo partly specified) | 54 | 48 | Active | Active | – | – | – |
| NCCC(N)C(=O)NCCC(=O)Nc1ccc2c(c1)C(=O)c1ccc(NC(=O)CCNC(=O)C(N)CCN)cc1C2=O (stereo unspecified) | 30 | 24 | Active | Active | – | – | – |
| NCCCCC(N)C(=O)NCC(=O)Nc1ccc2c(c1)C(=O)c1ccc(NC(=O)CNC(=O)C(N)CCCCN)cc1C2=O (stereo unspecified) | 23 | 18 | – | – | Active | Active | – |
| C[C@@H](NC(=O)C(N)CCCN)C(=O)Nc1ccc2c(c1)C(=O)c1ccc(NC(=O)[C@@H](C)NC(=O)C(N)CCCN)cc1C2=O (stereo partly specified) | 55 | 54 | Active | Active | – | – | – |
| C[C@H](NC(=O)C(N)CCCCN)C(=O)Nc1ccc2c(c1)C(=O)c1ccc(NC(=O)[C@H](C)NC(=O)C(N)CCCCN)cc1C2=O (stereo partly specified) | 12 | 15 | – | – | Active | Active | Active |
| NCCCC(N)C(=O)NCC(=O)Nc1ccc2c(c1)C(=O)c1ccc(NC(=O)CNC(=O)C(N)CCCN)cc1C2=O (stereo unspecified) | 30 | 34 | Active | Active | – | – | – |
| NCCCC(N)C(=O)NCCC(=O)Nc1ccc2c(c1)C(=O)c1ccc(NC(=O)CCNC(=O)C(N)CCCN)cc1C2=O (stereo unspecified) | 20 | 20 | – | – | Active | Active | – |
| C[C@H](NC(=O)C(N)CCN)C(=O)Nc1ccc2c(c1)C(=O)c1ccc(NC(=O)[C@H](C)NC(=O)C(N)CCN)cc1C2=O (stereo partly specified) | 88 | > 100 | Active | Active | – | – | – |
| NCCCCC(N)C(=O)NCCC(=O)Nc1ccc2c(c1)C(=O)c1ccc(NC(=O)CCNC(=O)C(N)CCCCN)cc1C2=O (stereo unspecified) | 85 | > 100 | – | – | – | – | – |
